For assay [1], the target named is T1, Bromodomain-containing protein 4 (Homo sapiens, UniProt O60885). In words: Inhibition of N-terminal His-tagged BRD4 (BD1) (unknown origin) using biotinylated tetra-acetylated histone H4 peptide after 30 mins by alpha-screen assay. Background: Bead proximity is the source of the signal in Alpha formats.
The target in assay [2] is T1, Bromodomain-containing protein 4. The assay can be described thus: Inhibition of N-terminal His-tagged BRD4 (BD2) (unknown origin) using biotinylated tetra-acetylated histone H4 peptide after 30 mins by alpha-screen assay.
Assay [3] has the same target. In words: Inhibition of N-terminal His-tagged BRD4 (BD1/BD2) (unknown origin) using biotinylated tetra-acetylated histone H4 peptide after 30 mins by alpha-screen assay.
For assay [4] the target is unchanged. In words: Binding affinity to N-terminal His-tagged BRD4 (BD1) (unknown origin) assessed as change in melting temperature at 100 uM after 0.5 hrs by SYPRO orange protein staining-based thermal denaturation assay. The method in brief: (§1)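 N-terminally His-tagged recombinant BRD4(BD1), 5 µM, incubated with 100 µM compound and 5X SYPRO Orange in 50 mM NaCl/50 mM HEPES pH 7.4 for 30 min or 4 h. Protein thermal shift melt gives ΔTm; more than one transition may be resolved.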

Assay [5] has the same target. The assay can be described thus: Binding affinity to N-terminal His-tagged BRD4 (BD1) (unknown origin) assessed as change in melting temperature incubated for 4 hrs in presence of increasing concentrations of cysteine amino acids by SYPRO orange protein staining-based thermal denaturation assay. An outline of the steps: (§2)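 Preformed BRD4(BD1)–compound covalent complex incubated with excess free cysteine or methionine. Reversibility assessed by SYPRO Orange thermal denaturation, monitoring the complex's Tm.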

The target is the same in assay [6]. The assay can be described thus: Binding affinity to N-terminal His-tagged BRD4 (BD1) (unknown origin) assessed as change in melting temperature incubated for 4 hrs in presence of increasing concentrations of methionine by SYPRO orange protein staining-based thermal denaturation assay. An outline of the steps: as §2
Assay [7] has as its target PH-interacting protein (Homo sapiens) (UniProt Q8WWQ0). In words: Binding affinity to PHIP (unknown origin) assessed as change in melting temperature at 100 uM after 0.5 to 4 hrs by SYPRO orange protein staining-based thermal denaturation assay. The method in brief:
(§3)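 Thermal shift (PTS) screen of non-BET bromodomains. Each domain at 5 µM incubated with 100 µM covalent or control compound plus 5X SYPRO Orange in 50 mM NaCl/50 mM HEPES pH 7.4 for 30 min or 4 h. Change in Tm recorded, with a search for a high-Tm species.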

Assay [8] addresses SWI/SNF-related matrix-associated actin-dependent regulator of chromatin subfamily A member 4 (Homo sapiens) (UniProt P51532). In words: Binding affinity to BRG1 (unknown origin) assessed as change in melting temperature at 100 uM after 0.5 to 4 hrs by SYPRO orange protein staining-based thermal denaturation assay. The method in brief:
as §3

In assay [9] the target is Transcription initiation factor TFIID subunit 1 (Homo sapiens) (UniProt P21675). In words: Binding affinity to TAF1(2) (unknown origin) assessed as change in melting temperature at 100 uM after 0.5 to 4 hrs by SYPRO orange protein staining-based thermal denaturation assay. The method in brief: as §3
Transcription initiation factor TFIID subunit 1 (Homo sapiens), sequence (P21675 whole entry): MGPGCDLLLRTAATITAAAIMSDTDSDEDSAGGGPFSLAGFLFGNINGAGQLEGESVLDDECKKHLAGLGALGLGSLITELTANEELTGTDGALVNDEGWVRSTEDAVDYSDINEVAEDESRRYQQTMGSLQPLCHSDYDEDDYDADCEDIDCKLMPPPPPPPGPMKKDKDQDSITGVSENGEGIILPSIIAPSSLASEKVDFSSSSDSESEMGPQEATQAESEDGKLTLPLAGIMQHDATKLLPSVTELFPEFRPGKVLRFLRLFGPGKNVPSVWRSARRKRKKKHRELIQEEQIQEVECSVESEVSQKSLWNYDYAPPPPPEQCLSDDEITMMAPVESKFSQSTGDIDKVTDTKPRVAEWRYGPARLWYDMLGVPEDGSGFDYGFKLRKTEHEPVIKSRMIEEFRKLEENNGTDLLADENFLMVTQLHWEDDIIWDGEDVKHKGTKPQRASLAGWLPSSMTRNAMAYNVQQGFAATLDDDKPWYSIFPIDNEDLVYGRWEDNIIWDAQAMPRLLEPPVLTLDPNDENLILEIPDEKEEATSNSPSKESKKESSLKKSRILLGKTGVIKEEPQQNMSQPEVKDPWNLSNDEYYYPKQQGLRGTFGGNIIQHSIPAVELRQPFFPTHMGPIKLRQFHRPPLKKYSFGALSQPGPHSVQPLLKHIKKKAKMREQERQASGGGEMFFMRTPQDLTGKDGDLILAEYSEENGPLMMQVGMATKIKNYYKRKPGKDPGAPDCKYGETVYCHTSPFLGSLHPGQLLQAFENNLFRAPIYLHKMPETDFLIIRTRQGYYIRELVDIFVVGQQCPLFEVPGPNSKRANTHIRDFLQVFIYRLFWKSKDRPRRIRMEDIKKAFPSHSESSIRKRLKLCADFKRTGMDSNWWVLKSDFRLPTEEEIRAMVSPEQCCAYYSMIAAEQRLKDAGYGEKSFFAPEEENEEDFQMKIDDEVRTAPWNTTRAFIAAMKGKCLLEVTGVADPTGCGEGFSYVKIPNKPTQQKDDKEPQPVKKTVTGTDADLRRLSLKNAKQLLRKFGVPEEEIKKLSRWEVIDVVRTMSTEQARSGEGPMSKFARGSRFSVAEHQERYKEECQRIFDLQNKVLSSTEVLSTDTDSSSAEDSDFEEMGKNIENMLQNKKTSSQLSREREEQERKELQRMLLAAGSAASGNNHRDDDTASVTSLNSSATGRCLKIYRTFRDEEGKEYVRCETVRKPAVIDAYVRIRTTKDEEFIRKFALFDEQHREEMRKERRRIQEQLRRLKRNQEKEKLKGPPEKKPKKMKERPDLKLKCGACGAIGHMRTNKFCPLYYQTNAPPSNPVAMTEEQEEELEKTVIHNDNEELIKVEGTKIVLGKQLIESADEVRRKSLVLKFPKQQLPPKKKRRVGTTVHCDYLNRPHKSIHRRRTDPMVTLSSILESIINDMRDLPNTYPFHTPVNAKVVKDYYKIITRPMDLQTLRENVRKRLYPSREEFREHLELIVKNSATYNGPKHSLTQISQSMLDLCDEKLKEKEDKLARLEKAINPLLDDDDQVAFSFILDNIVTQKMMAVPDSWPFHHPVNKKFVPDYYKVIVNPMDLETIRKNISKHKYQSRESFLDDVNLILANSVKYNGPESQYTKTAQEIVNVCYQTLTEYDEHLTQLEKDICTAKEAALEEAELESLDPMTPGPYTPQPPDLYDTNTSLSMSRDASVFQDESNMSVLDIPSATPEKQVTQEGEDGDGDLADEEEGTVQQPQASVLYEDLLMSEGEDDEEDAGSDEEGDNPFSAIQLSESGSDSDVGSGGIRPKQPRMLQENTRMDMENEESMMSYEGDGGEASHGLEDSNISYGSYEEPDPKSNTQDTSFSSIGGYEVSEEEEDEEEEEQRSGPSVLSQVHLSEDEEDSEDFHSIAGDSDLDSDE
Assay [10] addresses Histone acetyltransferase p300 (Homo sapiens) (UniProt Q09472). The assay can be described thus: Binding affinity to P300 (unknown origin) assessed as change in melting temperature at 100 uM after 0.5 to 4 hrs by SYPRO orange protein staining-based thermal denaturation assay. An outline of the steps:
as §3

The target in assay [11] is T2, Peregrin (Homo sapiens) (UniProt P55201).
T2 sequence (whole entry): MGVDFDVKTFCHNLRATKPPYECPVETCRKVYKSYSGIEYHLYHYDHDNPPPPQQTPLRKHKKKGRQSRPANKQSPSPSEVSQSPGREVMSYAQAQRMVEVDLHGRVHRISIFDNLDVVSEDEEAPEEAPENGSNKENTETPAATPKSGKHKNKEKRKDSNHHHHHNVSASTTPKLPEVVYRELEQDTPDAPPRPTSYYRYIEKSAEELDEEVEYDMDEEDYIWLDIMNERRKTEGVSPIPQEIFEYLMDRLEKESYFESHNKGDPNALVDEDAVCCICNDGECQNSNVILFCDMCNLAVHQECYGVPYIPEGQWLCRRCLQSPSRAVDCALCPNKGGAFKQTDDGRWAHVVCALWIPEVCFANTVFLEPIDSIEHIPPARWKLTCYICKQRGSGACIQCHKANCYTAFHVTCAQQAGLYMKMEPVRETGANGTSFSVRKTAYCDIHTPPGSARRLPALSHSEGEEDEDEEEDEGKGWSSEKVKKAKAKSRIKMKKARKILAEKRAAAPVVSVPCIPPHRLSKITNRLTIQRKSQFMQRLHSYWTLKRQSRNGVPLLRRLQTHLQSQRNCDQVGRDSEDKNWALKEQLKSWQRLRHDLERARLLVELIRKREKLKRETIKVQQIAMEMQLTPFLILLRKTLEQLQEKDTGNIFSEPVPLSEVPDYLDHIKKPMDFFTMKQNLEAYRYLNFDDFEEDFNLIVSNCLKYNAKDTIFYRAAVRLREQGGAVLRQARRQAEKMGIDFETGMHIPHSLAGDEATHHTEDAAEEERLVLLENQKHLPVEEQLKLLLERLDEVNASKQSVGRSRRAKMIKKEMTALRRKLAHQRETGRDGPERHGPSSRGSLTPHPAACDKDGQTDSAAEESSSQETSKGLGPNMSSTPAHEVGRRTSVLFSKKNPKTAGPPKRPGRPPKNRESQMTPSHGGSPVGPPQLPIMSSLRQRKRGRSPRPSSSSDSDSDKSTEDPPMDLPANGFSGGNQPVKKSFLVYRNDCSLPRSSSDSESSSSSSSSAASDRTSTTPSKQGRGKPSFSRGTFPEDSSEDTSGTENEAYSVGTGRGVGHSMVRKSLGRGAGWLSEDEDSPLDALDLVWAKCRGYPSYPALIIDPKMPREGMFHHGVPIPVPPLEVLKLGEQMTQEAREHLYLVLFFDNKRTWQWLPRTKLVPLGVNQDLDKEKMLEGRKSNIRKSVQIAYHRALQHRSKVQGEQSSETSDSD
The assay can be described thus: Binding affinity to BRPF1 (unknown origin) assessed as change in melting temperature at 100 uM after 0.5 to 4 hrs by SYPRO orange protein staining-based thermal denaturation assay. The method in brief: as §3

Assay [12] has as its target CREB-binding protein (Homo sapiens) (UniProt Q92793). In words: Binding affinity to CREBBP (unknown origin) assessed as change in melting temperature at 100 uM after 0.5 to 4 hrs by SYPRO orange protein staining-based thermal denaturation assay. The method in brief:
as §3

Assay [13] has as its target T1, Bromodomain-containing protein 4. In words: Binding affinity to N-terminal His-tagged BRD4 (BD1) (unknown origin) assessed as change in melting temperature at 100 uM after 4 hrs by SYPRO orange protein staining-based thermal denaturation assay. The method in brief:
as §1

Assay [14] deals with MV4-11. The assay can be described thus: Antiproliferative activity against human MV4-11 cells after 48 hrs by cell-titer 96 aqueous one solution reagent-based assay. Format: functional. An outline of the steps: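 MV4-11 seeded at 25,000–50,000 cells/well with two-fold compound dilutions added at seeding, triplicate wells. DMSO 0.1% final as negative control. Continuous treatment at 37 °C, 5% CO2, measured at 48 h. CellTiter 96 AQueous One reagent for 3 h, then absorbance at 490 nm. % proliferation = (OD sample − OD blank)/OD DMSO × 100. IC50 taken from dose–response.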

Assay [15] relates to MV4-11. The assay can be described thus: Antiproliferative activity against human MV4-11 cells preincubated for 24 hrs by followed by compound washout measured after 48 hrs post compound washout by cell-titer 96 aqueous one solution reagent-based assay. Format: functional. The method in brief:
(§4)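 Washout format: MV4-11 plated at 25,000 cells/well with two-fold dilutions, triplicate wells. Cells treated 24 h, compound removed and cells washed twice with conditioned media. Growth continued 48 h in compound-free media. Read with CellTiter 96 AQueous One reagent, absorbance 490 nm, expressed as % of DMSO control.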

The target in assay [16] is T1, Bromodomain-containing protein 4. The assay can be described thus: Irreversible inhibition of BRD4 in human MV4-11 cells assessed as suppression of MYC mRNA levels preincubated for 4 hrs followed by compound washout measured after 4 to 24 hrs post washout by RT-PCR analysis. Format: cell-based. The method in brief: (§5)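 MV4-11 cells, 50,000/well, exposed for 4 h at 37 °C, 5% CO2 to compound in IMDM + 10% FBS (0.2% DMSO final; DMSO-only control). Cells washed 3 times with conditioned media and placed in compound-free media, then harvested after washout for mRNA capture. One-step TaqMan real-time PCR with cyclophilin A reference. Results given as % of DMSO control.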

Assay [17] shares this target. The assay can be described thus: Irreversible inhibition of BRD4 in human MV4-11 cells assessed as suppression of BCL2 mRNA levels preincubated for 4 hrs followed by compound washout measured after 4 to 24 hrs post washout by RT-PCR analysis. Type of assay: cell-based. The method in brief: as §5
Assay [18] shares this target. In words: Irreversible inhibition of BRD4 in human MV4-11 cells assessed as suppression of CCR1 mRNA levels preincubated for 4 hrs followed by compound washout measured after 4 to 24 hrs post washout by RT-PCR analysis. Format: cell-based. The method in brief:
as §5

Assay [19] shares this target. The assay can be described thus: Irreversible inhibition of BRD4 in human MV4-11 cells assessed as suppression of […] mRNA levels preincubated for 4 hrs followed by compound washout measured after 4 to 24 hrs post washout by RT-PCR analysis. Format: cell-based. An outline of the steps: as §5
Assay [20] has the same target. The assay can be described thus: Irreversible inhibition of BRD4 in human MV4-11 cells assessed as suppression of IL1RN mRNA levels preincubated for 4 hrs followed by compound washout measured after 4 to 24 hrs post washout by RT-PCR analysis. Format: cell-based. The method in brief: as §5
The test system of assay [21] is MV4-11. In words: Antiproliferative activity against human MV4-11 cells incubated for 24 hrs followed by compound removal and further incubation for 48 hrs by cell-titer 96 aqueous one solution reagent-based assay. Type of assay: functional. The method in brief: as §4

Consider two molecules from ChEMBL document CHEMBL4229554, “Design and Characterization of Novel Covalent Bromodomain and Extra-Terminal Domain (BET) Inhibitors Targeting a Methionine” (J Med Chem, 2018).

Calls of active or inactive are those of the source. No cut-off for these calls is given here.

Histone acetyltransferase p300 (Homo sapiens), sequence (Q09472 whole entry): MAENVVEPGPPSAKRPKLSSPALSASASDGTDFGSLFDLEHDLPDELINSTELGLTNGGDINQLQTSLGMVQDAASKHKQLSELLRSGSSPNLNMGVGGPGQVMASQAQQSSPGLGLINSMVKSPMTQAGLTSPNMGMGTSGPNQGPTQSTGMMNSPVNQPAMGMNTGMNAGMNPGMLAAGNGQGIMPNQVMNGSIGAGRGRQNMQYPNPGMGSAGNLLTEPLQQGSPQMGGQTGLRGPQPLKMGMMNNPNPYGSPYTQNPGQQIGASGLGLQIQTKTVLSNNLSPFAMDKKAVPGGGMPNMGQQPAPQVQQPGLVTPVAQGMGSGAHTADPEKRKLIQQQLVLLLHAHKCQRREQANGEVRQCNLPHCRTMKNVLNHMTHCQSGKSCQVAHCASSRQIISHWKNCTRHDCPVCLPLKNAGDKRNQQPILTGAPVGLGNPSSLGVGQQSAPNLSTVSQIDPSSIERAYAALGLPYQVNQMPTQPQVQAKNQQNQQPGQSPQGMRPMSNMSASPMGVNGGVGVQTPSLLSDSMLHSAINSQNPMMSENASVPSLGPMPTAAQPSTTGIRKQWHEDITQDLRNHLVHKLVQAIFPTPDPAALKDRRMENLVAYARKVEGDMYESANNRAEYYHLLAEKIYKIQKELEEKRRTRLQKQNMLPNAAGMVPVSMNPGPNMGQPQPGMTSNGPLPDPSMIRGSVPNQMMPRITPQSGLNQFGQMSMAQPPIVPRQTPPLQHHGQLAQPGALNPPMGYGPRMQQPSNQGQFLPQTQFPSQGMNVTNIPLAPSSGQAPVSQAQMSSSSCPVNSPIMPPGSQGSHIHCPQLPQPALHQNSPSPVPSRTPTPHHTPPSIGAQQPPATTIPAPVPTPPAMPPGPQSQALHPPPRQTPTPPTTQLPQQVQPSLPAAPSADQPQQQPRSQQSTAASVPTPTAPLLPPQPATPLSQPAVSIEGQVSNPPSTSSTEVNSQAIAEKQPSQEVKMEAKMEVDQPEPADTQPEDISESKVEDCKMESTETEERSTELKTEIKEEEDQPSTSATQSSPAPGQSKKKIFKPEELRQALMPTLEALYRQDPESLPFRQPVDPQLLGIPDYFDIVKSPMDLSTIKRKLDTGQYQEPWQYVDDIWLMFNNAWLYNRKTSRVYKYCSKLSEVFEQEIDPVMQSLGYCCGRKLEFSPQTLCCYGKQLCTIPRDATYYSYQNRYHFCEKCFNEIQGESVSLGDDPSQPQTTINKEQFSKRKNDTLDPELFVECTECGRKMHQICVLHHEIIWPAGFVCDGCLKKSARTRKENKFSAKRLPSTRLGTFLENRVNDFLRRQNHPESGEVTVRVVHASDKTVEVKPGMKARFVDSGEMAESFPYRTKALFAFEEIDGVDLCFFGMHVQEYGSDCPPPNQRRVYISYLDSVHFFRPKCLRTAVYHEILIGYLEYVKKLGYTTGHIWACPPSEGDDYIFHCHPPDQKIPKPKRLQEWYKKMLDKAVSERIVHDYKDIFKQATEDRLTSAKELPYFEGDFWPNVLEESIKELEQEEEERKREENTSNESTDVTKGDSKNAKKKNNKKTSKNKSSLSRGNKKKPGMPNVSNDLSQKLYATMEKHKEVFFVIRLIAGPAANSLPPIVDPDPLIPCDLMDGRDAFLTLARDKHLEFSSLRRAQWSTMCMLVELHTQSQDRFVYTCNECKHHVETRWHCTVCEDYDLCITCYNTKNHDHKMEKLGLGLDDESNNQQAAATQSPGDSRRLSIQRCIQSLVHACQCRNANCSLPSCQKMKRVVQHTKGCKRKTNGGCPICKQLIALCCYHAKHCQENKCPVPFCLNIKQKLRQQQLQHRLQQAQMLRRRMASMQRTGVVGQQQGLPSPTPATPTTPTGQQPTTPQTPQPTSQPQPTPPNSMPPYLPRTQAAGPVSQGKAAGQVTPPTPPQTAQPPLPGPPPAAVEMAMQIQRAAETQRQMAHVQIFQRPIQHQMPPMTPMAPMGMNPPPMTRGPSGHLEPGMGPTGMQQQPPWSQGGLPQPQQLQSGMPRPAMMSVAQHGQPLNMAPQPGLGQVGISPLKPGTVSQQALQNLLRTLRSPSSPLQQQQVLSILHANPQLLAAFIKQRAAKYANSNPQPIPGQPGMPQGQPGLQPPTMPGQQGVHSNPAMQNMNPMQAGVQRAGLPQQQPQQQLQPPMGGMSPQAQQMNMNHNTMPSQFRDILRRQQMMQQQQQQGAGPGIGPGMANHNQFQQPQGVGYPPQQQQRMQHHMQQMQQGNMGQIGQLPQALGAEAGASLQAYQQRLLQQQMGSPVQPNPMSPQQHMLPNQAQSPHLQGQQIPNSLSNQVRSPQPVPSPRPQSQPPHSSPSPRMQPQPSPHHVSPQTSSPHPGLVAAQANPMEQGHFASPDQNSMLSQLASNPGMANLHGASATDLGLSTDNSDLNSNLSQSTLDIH

Turning to `Cc1noc(C)c1-c1ccc(=O)n(Cc2ccccc2)c1`, the IC50 is 230 nM in [1], 80 nM in assay [2] and 280 nM in [3]. In addition, the ΔTm in assay [4] came out at 5 °C. Besides, the result in assay [5] and in assay [6] was Active. In addition, the result in assay [7], in assay [8], in assay [9], in [10], in assay [11] and in assay [12] was inactive.
`Cc1noc(C)c1-c1ccc(=O)n(Cc2ccc(C3CO3)c(F)c2)c1` (stereo not given): the figures for the IC50 in assay [1] and in [2] were 160 nM and 130 nM, respectively. Besides, the result in [4], in [13], in assay [14], in assay [15] and in assay [21] was Active. Further, the inhibition entry in assay [16], in assay [17], in [18], in assay [19] and in assay [20] was “Active” in each case. The result in assay [7], in assay [8], in [9], in assay [10], in assay [11] and in [12] was inactive.

A word on the IC50: it is the point on the concentration scale where inhibition reaches its midpoint. A word on the ΔTm: it is the change in melting temperature against a reference sample.
